Here are results for 5 compounds from ChEMBL document CHEMBL3797022, “New applications for known drugs: Human glycogen synthase kinase 3 inhibitors as modulators of Aspergillus fumigatus growth” (Eur J Med Chem, 2016).

Assay [1] concerns Aspergillus fumigatus. As to the kind of experiment: Anifungal activity against Aspergillus fumigatus CM237 assessed as growth inhibition at 50 uM after 48 to 72 hrs by Neubauer chamber analysis. The format is functional, organism-based. The method in brief:
(§1)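 A. fumigatus wild-type prototroph conidia were used, 10^3 spores counted by Neubauer chamber and inoculated centrally onto 1 ml AMM. Inhibitors were dissolved in DMSO from 50 mM stocks and added to melted medium, with a DMSO-only control. Colonial growth was scored at 37°C after 48 and 72 h.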

Assay [2] concerns Aspergillus fumigatus. As to the kind of experiment: Anifungal activity against Aspergillus fumigatus AF293 assessed as growth inhibition at 50 uM after 48 to 72 hrs by Neubauer chamber analysis. Format: functional. The method in brief:
as §1

Assay [3] deals with Aspergillus fumigatus. As to the kind of experiment: Anifungal activity against Aspergillus fumigatus CBS144 assessed as growth inhibition at 50 uM after 48 to 72 hrs by Neubauer chamber analysis. The format is functional, organism-based. The method in brief:
as §1

In assay [4] the test system is Aspergillus nidulans. As to the kind of experiment: Anifungal activity against Aspergillus nidulans MAD4097 deficient in sltA assessed as reduction in colonial diameter at 10 uM after 72 hrs by Neubauer chamber analysis. The format is functional. To be noted: MAD4097, 72 h. The method in brief:
(§2)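 A. nidulans sltA-deleted prototroph MAD4097, alongside wild-type MAD4096 and crzA-null MAD4100, tested on solid minimal medium (AMM) containing increasing inhibitor concentrations, added from DMSO stock (stock 50 mM); equal DMSO in control medium. 10^3 spores (Neubauer chamber count) centrally inoculated per well; 37°C for 72 h, colonies then photographed and colonial growth evaluated.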

Assay [5] concerns Aspergillus nidulans. As to the kind of experiment: Anifungal activity against Aspergillus nidulans MAD4096 assessed as growth inhibition at 50 uM after 72 hrs by Neubauer chamber analysis. The format is functional, organism-based. The gist of the method: (§3)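 A. nidulans prototroph strains (wild type MAD4096; crzAΔ MAD4100) were point-inoculated with 10^3 conidia, counted by Neubauer chamber, onto 1 ml AMM. The medium contained inhibitor from a 50 mM DMSO stock added to the melted agar, with a matching DMSO control. Colonial growth was evaluated photographically after 72 h at 37°C.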

The test system of assay [6] is Aspergillus nidulans. As to the kind of experiment: Anifungal activity against Aspergillus nidulans MAD4100 deficient in crzA assessed as growth inhibition after 72 hrs by Neubauer chamber analysis. The format is functional, organism-based. The gist of the method:
as §3

The subject of assay [7] is Aspergillus nidulans. As to the kind of experiment: Anifungal activity against Aspergillus nidulans MAD4097 deficient in sltA assessed as reduction in colonial diameter at 50 uM after 72 hrs by Neubauer chamber analysis. The format is functional, organism-based. The method in brief: as §2
For assay [8], the system named is Aspergillus fumigatus. As to the kind of experiment: Anifungal activity against Aspergillus fumigatus AF293 assessed as growth inhibition at 100 uM after 48 to 72 hrs by Neubauer chamber analysis. Format: functional. The gist of the method: as §1
Assay [9] deals with Aspergillus fumigatus. As to the kind of experiment: Anifungal activity against Aspergillus fumigatus CM237 assessed as growth inhibition at 100 uM after 48 to 72 hrs by Neubauer chamber analysis. Format: functional, organism-based. The gist of the method:
as §1

Assay [10] relates to Aspergillus nidulans. As to the kind of experiment: Anifungal activity against Aspergillus nidulans MAD4096 assessed as growth inhibition after 72 hrs by Neubauer chamber analysis. The format is functional, organism-based. The method in brief: as §3
Assay [11] has as its system Aspergillus fumigatus. As to the kind of experiment: Anifungal activity against Aspergillus fumigatus CBS144 assessed as growth inhibition at 100 uM after 48 to 72 hrs by Neubauer chamber analysis. Format: functional, organism-based. The gist of the method:
as §1

For assay [12], the system named is Aspergillus fumigatus. As to the kind of experiment: Anifungal activity against Aspergillus fumigatus CM237 assessed as growth inhibition at 5 uM after 48 hrs by Neubauer chamber analysis. Format: functional, organism-based. The method in brief: (§4)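 Wild-type prototroph A. fumigatus strains (CM237, AF293, CBS144) grown on solid minimal medium (AMM) with inhibitor added from DMSO stock (stock 50 mM); DMSO-only medium as control. 10^3 spores (counted by Neubauer chamber) centrally point-inoculated per well; incubated at 37°C, colonial growth scored after 48 and 72 h.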

Assay [13] has as its system Aspergillus fumigatus. As to the kind of experiment: Anifungal activity against Aspergillus fumigatus CM237 assessed as growth inhibition at 5 uM after 72 hrs by Neubauer chamber analysis. The format is functional, organism-based. The gist of the method: as §4
In assay [14] the test system is Aspergillus fumigatus. As to the kind of experiment: Anifungal activity against Aspergillus fumigatus CBS144 assessed as growth inhibition at 5 uM after 48 to 72 hrs by Neubauer chamber analysis. Format: functional, organism-based. The gist of the method:
as §4

For assay [15], the system named is Aspergillus fumigatus. As to the kind of experiment: Anifungal activity against Aspergillus fumigatus AF293 assessed as growth inhibition at 5 uM after 48 hrs by Neubauer chamber analysis. The format is functional. The method in brief: as §4
The subject of assay [16] is Aspergillus nidulans. As to the kind of experiment: Anifungal activity against Aspergillus nidulans MAD4097 deficient in sltA assessed as growth inhibition after 72 hrs by Neubauer chamber analysis. Format: functional, organism-based. The gist of the method: as §2
Assay [17] has as its system Aspergillus fumigatus. As to the kind of experiment: Anifungal activity against Aspergillus fumigatus AF293 assessed as growth inhibition at 5 uM after 72 hrs by Neubauer chamber analysis. The format is functional. The method in brief: as §4
For assay [18], the target named is Glycogen synthase kinase-3 beta (Homo sapiens, UniProt P49841). As to the kind of experiment: Inhibition of human recombinant GSK3beta expressed in Escherichia coli using GS-1 as substrate incubated for 20 mins by gamma[32P]ATP-based scintillation counting analysis.
Glycogen synthase kinase-3 beta, sequence (P49841 whole entry): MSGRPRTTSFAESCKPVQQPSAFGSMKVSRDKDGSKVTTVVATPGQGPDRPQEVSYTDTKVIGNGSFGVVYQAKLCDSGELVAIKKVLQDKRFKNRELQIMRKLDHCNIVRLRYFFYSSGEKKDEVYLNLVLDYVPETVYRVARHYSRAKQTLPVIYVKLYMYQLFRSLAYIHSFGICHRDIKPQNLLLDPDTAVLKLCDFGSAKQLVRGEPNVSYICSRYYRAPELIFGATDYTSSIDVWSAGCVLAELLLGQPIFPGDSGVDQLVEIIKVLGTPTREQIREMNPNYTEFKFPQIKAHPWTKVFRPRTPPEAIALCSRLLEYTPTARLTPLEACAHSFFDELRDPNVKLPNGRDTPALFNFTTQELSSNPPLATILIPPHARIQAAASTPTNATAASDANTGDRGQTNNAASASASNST

The source made the active and inactive calls. The rule behind the calls is not given here.

Regarding `Cn1sc(=O)n(Cc2ccccc2)c1=O`, the “growth inhibition (GI)” value in assay [1], in assay [2], in [3] and in [5] was “Active” in each case. In [4], the inhibition (in general, the change of the read-out against control, counted positive when it falls) at 10 µM was found to be 50%. In addition, in assay [6], the “growth inhibition (GI)” value was “inactive”.

Take `O=c1sn(-c2cccc3ccccc23)c(=O)n1Cc1ccccc1`: the inhibition entry in [7] was “Active”. The “growth inhibition (GI)” value in assay [8], in assay [9], in assay [10], in assay [6] and in [11] was “inactive” each time.

For `O=C(CCl)c1scc(Br)c1Br`, the “growth inhibition (GI)” value in assay [12], in assay [14], in assay [15] and in [16] was “Active” in each case. For the same compound, the “growth inhibition (GI)” value in assay [13], in [17] and in assay [6] was “inactive” throughout.

As for `COc1ccc(CNC(=O)Nc2nc(C)c(C(C)=O)s2)cc1`, in assay [18], the IC50 (as a rule, the concentration needed to halve the response being measured) is 0.6 µM. For the same compound, the “growth inhibition (GI)” value in [10] and in assay [6] was “inactive” in each case.

For the compound `CCCCCCCCCCCC(=O)NNC(=O)c1c(O)c2ccccc2n(CC)c1=O`, in [18], the IC50 was 2.8 µM. Besides, the “growth inhibition (GI)” value in assay [10] and in assay [6] was “inactive” throughout.
